Fewer inactive variants are shown than the library holds. Where only a bound is given, the exact number is not on record here.

Consider 38 variants from the RNAGym collection of RNA variant scans (doi:10.1126/science.aae0568).

To fix the notation:
B1: tRNA (parent)
chain: GUUCCGUUGGCGUAAUGGUAACGCGUCUCCCUCCUAAGGAGAAGACUGCGGGUUCGAGUCCCGUACGGAACG

This data set covers variants of B1. Nature of the data set: yeast fitness relative to wild type (ratio to wild type); higher = fitter; tRNA-Arg(CCU), competitive growth, 37 C, YPD. Put shortly: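 Genotype frequency changes were the basis for Darwinian fitness relative to wild type. The frequencies came from 100-nucleotide paired-end sequencing of gene amplicons from the start population and each end population of pooled yeast strains with tRNA-Arg(CCU) gene variants at the native locus. Competition ran in YPD at 37°C for 24 hours in six replicates, genotypes needed ≥ 100 starting reads, and estimates < 0.5 were set to 0.5.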
Regarding GUUCCGUUGGCGUAAUAGUGACGCGUCUCCCUCAUAAGGGGAAGACUGCGGGUUCGAGUCCCGUAUGGAACG, the yeast fitness was ≤ 0.5.

Consider GUCUCGUUGACGUAAUGGUAACGCGUCUCUCUCCUAAGGAGAAGACUGUGGGUUCGAGUCCCGUACGGAACG, for which the yeast fitness worked out at 0.598.

As to GUUCCGUUGGCGUAAUGGUAACGCGUCUCGCUCCUAUGGAGAAGACCGCGGGUUCGAGUACCGUACGGAACG, the yeast fitness worked out at 0.68.

GUUCCGUUGGCGUAGUGGUAAUGCGUCUCCCUCCUUAGGAGAAGACUGCGGGUUCGAGUACCGUACGGAACG: the yeast fitness is 0.589.

Consider GUUCCGUUGGCGUAAUGGUAACGCGUCCUCCUCCUAAGGAGAAGACUGCGGGUUCGAGUCCCCUUCGGAACG, for which the yeast fitness is ≤ 0.5.

With GUCCCGUUGGCGUAAUGGUUACGCGUCUCCCUCCUAAGGAGAAGACUGCGGGUUCGAGUCCCGUACGGGACG, the yeast fitness worked out at 0.612.

In the case of GUUCCGUUAGGGUAAUGGUAACGGGUCUCCCGCCUAAGGAGAAGACUGCGGCUUCGAGUCCCGUACGGAACG, the yeast fitness is ≤ 0.5.

On to GUUCGGUUGGCGUCAUGGUAACGCGUCUACGUCCUAAGGAGAAGACUGCGGGUACGAGUCCCGUACGGAACG, for which the yeast fitness stood at 0.638.

Regarding GUUCCGUUGGCGUAAUGGUAACGGGUCUCCCUCCUAAGGAGGAGACUGCGGGUUCGAGUCCCGUGCGGAACG, the yeast fitness is ≤ 0.5.

For GUUCCGCUGGCGUUAUGGUAACGCGUCUCCCUCCUAAGGAGAAGACUGCGGGUUCGAGUCCCGUCCGGAACG, the yeast fitness was ≤ 0.5.

For the variant GUUCCGUUGGCGUAAUAGUAACGCGUCUCCCUCCUAAGGAGAAGAAUGCGGGUUCGAGUCCCGUGCGGAACG, the yeast fitness is ≤ 0.5.

As to GUUCCGUCGGCCUAAUGGUAACGCGGCUCCCUCCUAAGGAGAAGACUGCGGGUUCGAGUCCCGUACGGAACG, the yeast fitness was ≤ 0.5.

For GUUCCGUUGGCGUAAUGGUAACGUGUCUCCUUCCUAAGGAGAAGACUGCGGGUUCGAGUCCCGUACGGAACG, the yeast fitness was found to be 0.96.

Consider GUUCCGUUGGCGAAAUGGUAACGCGUCUCCCUCCUAAGGAGAAGACUGCGGGUUCGAGUCCGGUACGGAACG, for which the yeast fitness worked out at 0.78.

As to GUUCUGUUGGCGUAAUGGGAACGCGUCUCCCUCCUAAGGAGAAGACUGCGGGUUCGAGUCCCGUACGGAACG, the yeast fitness was determined as 1.

Regarding GUUCCGUUGGCGUAAUGGUAACGCGUCUCCCUCCUAAGGAGAAGCCUGUGGGUUCGAGUCCCGUACGGAACG, the yeast fitness worked out at 0.978.

As to GUUUCGUUGGCGUAAUGGUAACGUGUCUCCCUCCUAAGGAGAAGACUGCGGGUUCCAGUCCCGUACGGAACG, the yeast fitness is 0.505.

Take GUUCCGUUGGCGUAAUGGUAACGCGUCUCCCCCCUAAGGAGAAGACUGCGGGUUCGAGUCCCGUACAGAACG: the yeast fitness was determined as 0.855.

Consider GUUGCCUUGGCGUAAUGGUACCGCGUCUCCUUCCAAAGGAGAAGACGGCGGGUUCGAGUCCCGUACGGAACG, for which the yeast fitness is 0.569.

Regarding GUUCAGUUGGCAUAAUGGUAACGCGUCUCCCUCCAAAGGAGGAGACUGCGGGUUCGAGUCCCGUCAGGAACG, the yeast fitness stood at 0.6.

In the case of GUUCCGUUAGCGUAAUGGUAAGGCGUCUCCCUCCCAAGGAGAAGACUGGGGGUUCGAGUCCCGUACGCAACG, the yeast fitness is ≤ 0.5.

Regarding GUUCCGUUGGCGCAAUGGUAACGCGUCUCCCUCCUAAGGAGAAGACUGCGGGUUCGAGUCCCGUACGAAACG, the yeast fitness stood at 0.785.

Regarding GUUCCGUUGGGGUAAUGGUCACGGGUCUCCCUCCUAAGGAGAAGACUGCGGGUUCGAGUCCCGUACGGAACG, the yeast fitness was ≤ 0.5.

For the variant GUUCCGCUGGCGUAAUGGUAGCGCGUCUCCCUCCUAAGGAGAAGACUGUGGGUUCGAGUCCCGUACGGAACG, the yeast fitness was found to be 0.722.

As to GUUCCGUUGGCGUAAUGGUAACGCGUCCCCCUCCUAAGGAGAAGACUGCGGGUUCGAGUCCCGUACGGAGCG, the yeast fitness was found to be 0.92.

Take GCCCCGUUGGCGUAAUGGAAACGCGUCUCCCUCCUAAGGAGAAGACUGCGGGUUCGAGUCACGUACGGAACG: the yeast fitness was ≤ 0.5.

Regarding GUUCCGUUGGCGUAAUGGCAACGCGUCUCCCUCCUAAGGAGAAGAAUGCGGGUUCGAGUCCCGUACGGAACG, the yeast fitness was 0.978.

For GUUCCGUAGGCGUAAUGGUAACGCGUCUCCCUCCUGAGGAGAAGACUGCGGGUUCGAGUCCCGUACCGAACG, the yeast fitness was ≤ 0.5.

Turning to GUUUCGUUGGAGUAAUGGUAACGCGUCUCCCUCCUAAGGAGAAGACUGCGGGUUCGAGUCCCGUACGGAACG, the yeast fitness was determined as 0.61.

On to GUUCCGUUGGCGUAAUGGUAACGCGUCUCCCUCCUAAGGGGAAGACUGCGGGUUCGCGUCCUGUACGGAACG, for which the yeast fitness was ≤ 0.5.

GUUCCGUUAGCGUAAUGGUAACGCGUCCCCCUCCUAAGGAGAAAACUGCGCGUUCGACUCCCGUACGCAACG: the yeast fitness was ≤ 0.5.

Turning to GUCCCGUUGGCGUAAUGGUAACACGUCUCCCUCUUAAGGUGUAGACUGCGGGUUCGAGUCCCGAACGGAACG, the yeast fitness is ≤ 0.5.

For GUUCCGUUGGCGUAAUGGUAACGCGUUUCCCUCCUCAGGAGAAGACUGCGGGUUCCAGUCCCGUACGAAUCG, the yeast fitness is ≤ 0.5.

As to GUUCCGUUGGCGUAAUGGUAACGCGUGUCCCGCCUAAGGAGCAGACUGCGGGUUCGAGUCCCGUACGGAACG, the yeast fitness is ≤ 0.5.

GUUCCGUUGGCGUAAUCGUAACGCGUCUCCCUCCUAAGGAGAAGACUGCGGGUUCGAGUCCCGUACAGAACG: the yeast fitness was 0.67.

Take GUUCCGUUGGCCUAAUGGUAACGCGUCUCCCUCCUAACGAGAAGACUGCGGGUUCGAGUCCCGUACGGAACG: the yeast fitness came to 0.54.

For the variant GUUGCGUUGGCGUAAUGGAAACGCGUCUGCCUCCUAAGGAAAAGAUUGCGGGUCCGAGUACCGUACGGAACG, the yeast fitness was 0.737.

GUACCGUUGGCGUAAUGGUAACGCGUCUCCCUCCUAAGGAGACGAAUCCGGGUUCGAGUCCCGUACGGAACG: the yeast fitness came out at 0.57.
